We go through five compounds from ChEMBL document CHEMBL1124576 (J Med Chem, 1989).

For test [1], the target named is T1, Adrenergic receptor alpha-1 (Rattus norvegicus, UniProt P15823+P23944+P43140).
T1 sequence (P15823 whole entry): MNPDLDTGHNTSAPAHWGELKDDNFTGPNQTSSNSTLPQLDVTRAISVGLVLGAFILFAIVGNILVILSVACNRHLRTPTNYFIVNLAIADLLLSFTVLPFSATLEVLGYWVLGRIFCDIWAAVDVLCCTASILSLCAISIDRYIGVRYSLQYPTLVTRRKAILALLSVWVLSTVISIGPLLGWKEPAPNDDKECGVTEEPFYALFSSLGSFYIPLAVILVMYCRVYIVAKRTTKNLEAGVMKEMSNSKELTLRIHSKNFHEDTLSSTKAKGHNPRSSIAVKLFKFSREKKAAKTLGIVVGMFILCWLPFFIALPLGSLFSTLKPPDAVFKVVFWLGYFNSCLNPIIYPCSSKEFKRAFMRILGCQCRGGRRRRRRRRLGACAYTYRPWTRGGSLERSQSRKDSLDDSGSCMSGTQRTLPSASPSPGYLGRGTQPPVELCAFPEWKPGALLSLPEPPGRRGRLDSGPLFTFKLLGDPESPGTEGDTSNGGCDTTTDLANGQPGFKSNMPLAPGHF
T1 sequence (P23944 whole entry): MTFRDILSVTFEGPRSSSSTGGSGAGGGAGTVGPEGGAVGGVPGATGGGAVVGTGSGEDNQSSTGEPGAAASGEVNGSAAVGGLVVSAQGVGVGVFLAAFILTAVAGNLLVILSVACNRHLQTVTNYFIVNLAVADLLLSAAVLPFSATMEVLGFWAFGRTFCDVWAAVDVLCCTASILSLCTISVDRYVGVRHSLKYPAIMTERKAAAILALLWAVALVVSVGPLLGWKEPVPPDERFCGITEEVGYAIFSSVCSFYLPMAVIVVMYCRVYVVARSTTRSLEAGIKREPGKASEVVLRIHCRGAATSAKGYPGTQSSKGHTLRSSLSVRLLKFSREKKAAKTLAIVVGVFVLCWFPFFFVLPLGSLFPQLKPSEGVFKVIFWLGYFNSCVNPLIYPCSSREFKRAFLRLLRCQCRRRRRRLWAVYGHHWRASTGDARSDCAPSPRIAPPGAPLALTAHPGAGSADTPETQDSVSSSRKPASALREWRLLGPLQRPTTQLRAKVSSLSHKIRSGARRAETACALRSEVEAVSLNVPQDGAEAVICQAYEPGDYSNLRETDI
T1 sequence (P43140 whole entry): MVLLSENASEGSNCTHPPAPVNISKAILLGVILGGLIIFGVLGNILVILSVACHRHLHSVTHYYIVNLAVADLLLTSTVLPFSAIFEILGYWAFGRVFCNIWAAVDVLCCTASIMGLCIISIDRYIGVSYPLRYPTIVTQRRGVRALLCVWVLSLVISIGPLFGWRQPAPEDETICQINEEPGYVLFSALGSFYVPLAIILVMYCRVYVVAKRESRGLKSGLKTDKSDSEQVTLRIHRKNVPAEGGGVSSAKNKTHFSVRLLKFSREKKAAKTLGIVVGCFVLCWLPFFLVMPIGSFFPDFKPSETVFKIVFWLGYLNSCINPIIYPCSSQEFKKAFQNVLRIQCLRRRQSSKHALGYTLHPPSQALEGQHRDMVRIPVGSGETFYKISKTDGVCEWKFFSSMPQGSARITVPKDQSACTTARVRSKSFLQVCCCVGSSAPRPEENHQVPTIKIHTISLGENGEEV
Kind of test: Binding affinity against alpha-1 adrenergic receptor in rat cerebral cortical membrane, determined using [3H]prazosin as the radioligand.

The target in test [2] is T2, Adrenergic receptor alpha-2 (Rattus norvegicus, UniProt P22086+P19328+P22909).
T2 sequence (P22086 whole entry): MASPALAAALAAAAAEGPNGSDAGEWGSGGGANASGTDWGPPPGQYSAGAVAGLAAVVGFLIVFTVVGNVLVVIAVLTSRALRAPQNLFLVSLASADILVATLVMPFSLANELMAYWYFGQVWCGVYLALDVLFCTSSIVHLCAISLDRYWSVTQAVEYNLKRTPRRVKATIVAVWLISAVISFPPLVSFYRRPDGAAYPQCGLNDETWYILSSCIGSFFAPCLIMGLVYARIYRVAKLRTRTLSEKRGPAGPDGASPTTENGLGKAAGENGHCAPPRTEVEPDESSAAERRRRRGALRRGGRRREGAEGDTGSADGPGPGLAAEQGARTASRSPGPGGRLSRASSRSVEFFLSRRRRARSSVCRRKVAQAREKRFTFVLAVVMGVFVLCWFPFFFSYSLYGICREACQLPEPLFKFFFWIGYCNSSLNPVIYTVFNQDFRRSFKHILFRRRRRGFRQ
T2 sequence (P19328 whole entry): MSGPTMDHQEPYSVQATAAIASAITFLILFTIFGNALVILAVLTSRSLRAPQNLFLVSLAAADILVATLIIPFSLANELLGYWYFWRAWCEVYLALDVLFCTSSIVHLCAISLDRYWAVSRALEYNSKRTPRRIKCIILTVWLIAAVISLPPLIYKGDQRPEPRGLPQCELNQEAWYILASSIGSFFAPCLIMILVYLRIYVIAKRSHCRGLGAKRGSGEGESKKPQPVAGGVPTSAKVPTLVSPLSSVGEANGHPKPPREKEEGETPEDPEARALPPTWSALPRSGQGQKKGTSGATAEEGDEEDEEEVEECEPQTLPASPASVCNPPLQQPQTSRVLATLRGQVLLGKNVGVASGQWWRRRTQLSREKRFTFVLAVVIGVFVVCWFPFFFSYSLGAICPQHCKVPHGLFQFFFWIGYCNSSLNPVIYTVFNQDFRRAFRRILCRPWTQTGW
T2 sequence (P22909 whole entry): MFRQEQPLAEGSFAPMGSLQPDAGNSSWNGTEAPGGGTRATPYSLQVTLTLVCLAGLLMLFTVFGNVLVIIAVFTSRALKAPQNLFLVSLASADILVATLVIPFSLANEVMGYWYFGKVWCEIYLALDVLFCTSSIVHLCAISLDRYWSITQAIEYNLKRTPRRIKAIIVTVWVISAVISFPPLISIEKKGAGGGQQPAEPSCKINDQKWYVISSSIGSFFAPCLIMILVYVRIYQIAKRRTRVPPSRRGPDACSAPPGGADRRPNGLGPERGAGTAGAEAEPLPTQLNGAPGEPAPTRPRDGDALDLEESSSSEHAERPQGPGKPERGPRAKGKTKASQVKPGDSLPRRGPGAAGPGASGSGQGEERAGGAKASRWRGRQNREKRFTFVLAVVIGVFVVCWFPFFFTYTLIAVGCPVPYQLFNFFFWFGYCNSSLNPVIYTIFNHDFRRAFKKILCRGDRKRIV
The test is described as follows: Binding affinity against alpha-2 adrenergic receptor in rat cerebral cortical membrane, determined using [3H]- yohimbine as the radioligand.

For another test, the species on record is Oryctolagus cuniculus. The test is described as follows: Inhibition of phenylephrine-induced contraction of the rabbit aorta as a measure of functional alpha-1-adrenoceptor antagonism. The note with it: read-out: pA2 (converted). The method, boiled down:
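Rabbit aorta contracted with phenylephrine; alpha1 antagonism read as reversal of the contraction, expressed as pA2. Means of at least three separate determinations.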

Test [3] has as its system Rattus norvegicus. Kind of test: Beta-adrenoceptor binding density by administering 0.5 mg/kg (once daily for 14 days) in rats. The class given is functional. The method, boiled down: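 Rats dosed 0.5 mg/kg once daily for 14 days. Cortical beta-adrenoceptor density measured as Bmax, fmol [3H]dihydroalprenolol bound per mg protein, and compared with untreated controls.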

In test [4] the test system is Rattus norvegicus. The test is described as follows: Reversal clonidine-induced mydriasis in rat, after oral administration. The class given is functional. Conditions: read-out: ID50 (the source's name). The method, boiled down: (§1)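 Rats given clonidine to induce mydriasis; test agent dosed iv or orally. Pupillary diameter measured 10 min after dosing. Value is the dose […] that reduces pupil diameter to 50% of the clonidine-induced maximum. Means of five determinations, SD under 10%. Ratio is oral over iv dose.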

The test system of test [5] is Rattus norvegicus. Kind of test: Reversal of clonidine-induced mydriasis in rat, after intravenous administration. The class given is functional. The note with it: read-out: ID50 (the source's name). A digest of the protocol:
as §1

Test [6] in a line: ratio of Oral and Intravenous inhibitory concentrations against reversal of clonidine-induced Mydriasis in rat was evaluated. The class given is functional. A digest of the protocol: as §1
A short description of test [7]: Antilog of pKi [3H]yohimbine minus PKi [3H]-prazosin was expressed as selectivity.
A short description of test [8]: Antilog of pA2 (Uk14304) minus PA2 (Phenylephrine) was expressed as selectivity. The class given is functional. The method, boiled down: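 Guinea pig ileum contracted by field stimulation; alpha2 antagonism read as reversal of the inhibitory effect of UK-14304 on the contraction, expressed as pA2. Selectivity index is the antilog of pA2 (UK-14304) minus pA2 (phenylephrine). Means of at least three separate determinations.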

Test [9] has as its target Adrenergic receptor alpha-2 (Cavia porcellus). Kind of test: Ability to reverse inhibitory effects of UK-14304 on the contraction of guinea pig ileum as a measure of alpha-2 adrenergic receptor antagonism.
Test [10] can be described thus: Antilog of pKi [3H]-yohimbine minus pKi [3H]prazosin.

Regarding `COc1ccc2c(c1)CCN1C[C@H]3CCCN(S(C)(=O)=O)[C@@H]3C[C@@H]21`, the “Log Ki” value is -5.29 in [1] and -9.45 in test [2]. Moreover, the Kb in the test listed under Oryctolagus cuniculus was 794 nM. In the test on Rattus norvegicus [3], the Bmax amounted to 57 fmol/mg. The results for the ED50 in the test on Rattus norvegicus [4] and in the test with Rattus norvegicus [5] were 0.095 mg/kg and 0.0065 mg/kg, respectively. In addition, in [6], the Ratio is recorded as 14.6. Also, the results for the Selectivity in [7] and in [8] were 15000 and 4000, respectively. Besides, the pA2 in [9] is on record as 9.7.

Take `COC(=O)[C@@H]1[C@H]2C[C@H]3c4[nH]c5ccccc5c4CCN3C[C@@H]2CC[C@@H]1O` [YOHIMBINE]: the ED50 is 2.8 mg/kg with Rattus norvegicus [4] and 0.185 mg/kg in the test with Rattus norvegicus [5].

For the compound `COc1ccc2c(c1)CCN1C[C@@H]3CCCN(S(C)(=O)=O)[C@H]3C[C@H]21`, the Log Ki in [1] was greater than -5; in [2], -6.32. Besides, the Kb in the test listed under Oryctolagus cuniculus was 10000 nM. Moreover, the ED50 in the test with Rattus norvegicus [4] and with Rattus norvegicus [5] was greater than 10 mg/kg in each case. Further, the Selectivity in test [7] and in [10] was greater than 50 throughout. Further, in test [9], the pA2 is 6.5.

`COc1ccc2c(c1)CCN1CC3CCCN(S(C)(=O)=O)C3CC21` (stereo unspecified): the “Log Ki” value in test [1] was -4.99; in test [2], -9.18. Besides, in the test listed under Oryctolagus cuniculus, the Kb is greater than 1000 nM. Further, the figures for the ED50 with Rattus norvegicus [4] and in the test on Rattus norvegicus [5] were 0.21 mg/kg and 0.013 mg/kg, respectively. In addition, the Ratio in test [6] is recorded as 16.2. For the same compound, the Selectivity in test [7] is 15000; in [8], greater than 4000. Besides, the pA2 in [9] was determined as 9.7.

For `c1ccc2c(c1)OCC(C1=NCCN1)O2` (stereo unspecified) [IDAZOXAN], the ED50 was found to be 1.2 mg/kg in the test with Rattus norvegicus [4] and 0.017 mg/kg in the test with Rattus norvegicus [5].

The pA2 is a measure of antagonist potency on a negative log scale. Read a low pA2 as a weaker antagonist.
